These results are taken from PubChem BioAssay.

Test [1] can be described thus: inhibitors of TNFa-induced NFkB p65 translocation, primary screen, imaging, HUVEC, MLSMR starter and 10KST1 sets (AID 438;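 active = inhibition above 20% together with a positive visual image hit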;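 also: compound added about 3h40 before a 20 min TNFalpha stimulation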;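 as to inhibition: signal is the nuclear over cytoplasmic p65 intensity ratio per well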). To be noted: HUVEC TNFa-induced p65 nuclear translocation; cell count: measured here: nuclei count (cytotoxicity indicator), at 2.08 µM; inhibition: at 2 µM, stronger effect = higher value, 0% TNFa-plus-vehicle, 100% no-TNFa wells.
Test [2] is described as follows: inhibitors of E-selectin induction by TNFa, primary screen, imaging, HUVEC, immunofluorescence, MLSMR starter and 10KST1 sets (AID 487;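 active = visually confirmed hit in the image check and inhibition above 20%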;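 as to inhibition: signal is fraction of cell area covered by stained E-selectin grains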;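 as to nuclei count: 100% = median nuclei count of all wells on the same plate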). To be noted: HUVEC TNFalpha-induced E-selectin immunofluorescence imaging, at 2 µM; inhibition: stronger effect = higher value; nuclei count: measured here: cell number, toxicity.
A short description of test [3]: DUSP6 inhibitors restoring Erk phosphorylation by chemical complementation, primary imaging in DUSP6-transfected HeLa (AID 609;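 active = compounds giving at least 50% inhibition in the cell-based MKP-3 phosphatase rescue imaging test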;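 as to inhibition: phospho-Erk level distribution per well compared with pooled transfected vehicle control wells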). Conditions: HeLa MKP-3 transfected, phospho-Erk imaging KS statistic, at 10 µM, cells stimulated with TPA for 15 min.
Test [4] addresses Dual specificity protein phosphatase 6 (Homo sapiens) (UniProt Q16828). The description is as above. To be noted: HeLa MKP-3 transfected, phospho-Erk imaging KS statistic; at 10 µM; stronger effect = higher value; cells stimulated with TPA for 15 min.
Test [5] has as its target Voltage-gated potassium channel subunit beta-2 (Rattus norvegicus) (UniProt P62483). Description: KvBeta enzyme negative modulators, primary screen, biochemical, NADPH fluorescence (AID 622).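 Also: slope of raw intensity against log time taken from 70 to 1610 s.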 Conditions: recombinant KvBeta, 4-cyanobenzaldehyde reduction, at 10 µM, stronger effect = higher value.
The target is the same in test [6]. Description: KvBeta positive modulators, primary screen, biochemical, NADPH fluorescence (AID 623;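 active = NADPH fluorescence slope more negative than the mean of all samples by about 3 SD, 99.7% confidence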;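 also: fluorescence intensity change per second fitted from 20 to 320 s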). To be noted: Recombinant KvBeta, NADPH fluorescence decrease slope, 10 min; at 10 µM; stronger effect = lower value.
In test [7] the target is Alpha-2C adrenergic receptor (Homo sapiens) (UniProt P18825). In words: modulators of alpha2C/GIRK thallium flux, primary screen, cell-based, HEK293 alpha2C/GIRK1/2 (AID 624;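 active = fluorescence slope after compound addition differing from the mean of all screened samples at 99.7% confidence, in either direction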;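 also: slope of fluorescence ratio to pre-addition baseline per second over 15 to 24 s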). Conditions: thallium flux BTC fluorescence, at 10 µM, actives lie on both sides.
Test [8] is described as follows: inhibitors of larval lipid processing in zebrafish, primary screen, whole organism, PED6 fluorescence, gall bladder and intestine (AID 686;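 active = a full or partial loss of lipid-probe fluorescence in the fish gall bladder, intestine or both, judged by eye; inactive = no fluorescence loss, or compound toxic to the fish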;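 also: larvae 5 to 7 days old with five fish per well; signal comes from phospholipase A2 cleavage of quenched PED6 carried via bile; overnight exposure to compound and PED6 before scoring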). To be noted: Zebrafish larvae PED6 lipid processing, fluorescence scoring; screened at 20 µM (by protocol). The method in brief:
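Also added: quenched phospholipase substrate PED6, 100 nM final, ingested by larvae; System: zebrafish larvae, 5-7 d; Quantity: 5 larvae per well; Compound: 20 µM single dose; Schedule: overnight compound and PED6 incubation; Read-out: visual per-well fluorescence inhibition score; Measured by: By-eye fluorescence microscopy; Medium: E3.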

A short description of test [9]: inhibitors of Chlamydomonas gravitaxis, primary screen, whole organism, Chlamydomonas reinhardtii, WT vs cilia-less mutant, absorbance, 96-well (AID 463189;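 active = inhibition at or above 50% relative to wild type and mutant plate controls; inactive = inhibition below 50%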;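 also: 0% = wild type cc124 cells in DMSO and 100% = ciliumless bld1 mutant cells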). To be noted: OD600 absorbance, 2 days, at 10 µM, stronger effect = higher value.
Setting [10] is: measured here: cell density z-score.
The mark [11] stands for this setting: measured here: nuclear c-Myc green intensity z-score.
Setting [12] is: measured here: nuclear pErk red intensity z-score, stronger effect = higher value.

What is called inhibition is the change of the read-out against control, counted positive when it falls.

Active and inactive are the calls of the source.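 The calls were made as follows, unless noted: active = fluorescence slope higher than the sample average by over 3 SD (cut at about -0.22 in these data, passing the limit was not always enough); inactive = the rest.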

Sequence of Voltage-gated potassium channel subunit beta-2 (Rattus norvegicus) (P62483 whole entry, looked up): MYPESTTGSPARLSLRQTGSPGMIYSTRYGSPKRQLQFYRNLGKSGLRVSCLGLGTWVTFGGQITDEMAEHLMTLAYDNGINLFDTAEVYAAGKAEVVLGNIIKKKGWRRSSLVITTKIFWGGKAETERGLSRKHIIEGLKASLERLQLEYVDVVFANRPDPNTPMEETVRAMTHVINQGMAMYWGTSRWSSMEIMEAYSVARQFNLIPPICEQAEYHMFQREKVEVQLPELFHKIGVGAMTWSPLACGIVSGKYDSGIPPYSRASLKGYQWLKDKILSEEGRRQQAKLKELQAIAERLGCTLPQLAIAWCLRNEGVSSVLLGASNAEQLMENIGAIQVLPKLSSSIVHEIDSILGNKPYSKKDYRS
Sequence of Dual specificity protein phosphatase 6 (Homo sapiens) (Q16828 whole entry, looked up): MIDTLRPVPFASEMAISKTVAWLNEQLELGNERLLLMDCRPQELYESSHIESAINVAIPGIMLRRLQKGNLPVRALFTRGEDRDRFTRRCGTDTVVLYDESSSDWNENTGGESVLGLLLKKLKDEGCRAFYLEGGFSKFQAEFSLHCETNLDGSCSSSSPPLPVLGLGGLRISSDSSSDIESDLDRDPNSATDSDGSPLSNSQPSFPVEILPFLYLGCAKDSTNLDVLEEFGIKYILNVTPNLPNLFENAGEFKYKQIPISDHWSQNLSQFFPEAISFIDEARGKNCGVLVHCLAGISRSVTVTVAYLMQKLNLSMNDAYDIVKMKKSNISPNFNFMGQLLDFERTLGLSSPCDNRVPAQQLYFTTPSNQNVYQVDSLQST
Sequence of Alpha-2C adrenergic receptor (Homo sapiens) (P18825 whole entry, looked up): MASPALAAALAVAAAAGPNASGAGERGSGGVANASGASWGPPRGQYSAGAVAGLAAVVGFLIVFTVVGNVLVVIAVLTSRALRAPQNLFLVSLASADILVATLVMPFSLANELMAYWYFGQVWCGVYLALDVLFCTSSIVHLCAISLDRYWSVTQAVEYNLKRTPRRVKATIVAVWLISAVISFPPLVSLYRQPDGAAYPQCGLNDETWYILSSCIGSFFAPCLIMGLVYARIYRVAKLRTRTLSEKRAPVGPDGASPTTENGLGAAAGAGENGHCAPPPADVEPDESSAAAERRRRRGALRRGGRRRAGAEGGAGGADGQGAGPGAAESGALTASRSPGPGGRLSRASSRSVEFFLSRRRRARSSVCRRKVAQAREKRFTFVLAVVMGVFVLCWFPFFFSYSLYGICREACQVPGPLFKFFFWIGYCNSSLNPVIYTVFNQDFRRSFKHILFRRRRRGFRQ

Turning to `Cc1nn2c(-c3ccc(Cl)cc3)nnc2s1`, the cell count in test [1] came to 551. Besides, the inhibition is -6.5% (inactive) in [1], -65.8% (inactive) in test [2], -6.06% (inactive) in test [4] and 17.4% (inactive) in test [9]. In test [2], this compound returned a nuclei count of 86.3%. Moreover, the z-score in [3] (setting [10]) was -0.293; in test [3] (setting [11]), -0.329; in [3] (setting [12]) it was 0.206. Besides, in [5], the fluorescence slope is -0.421 (inactive). The NADPH fluorescence slope in test [6] was -1.1e-05 (inactive). The slope in [7] is 0.00662 (inactive). Further, the outcome in test [8] was inactive.
As for `CN=c1sc2ccccc2n1CC(O)COc1ccccc1` (configuration not stated), in [1], the cell count is 462. Further, the inhibition in test [1] is -11% (inactive); in test [2], -95.8% (inactive); in [4] it was -0.624% (inactive); in test [9], -3.38% (inactive). The compound further gave a nuclei count in [2] of 204%. The z-score in test [3] (setting [10]) is -0.699; in test [3] (setting [11]), 0.37; in test [3] (setting [12]), 0.00223. In addition, the fluorescence slope in test [5] was -0.362 (inactive). In addition, the NADPH fluorescence slope in test [6] is -2.9e-05 (inactive). In test [7], the slope is 0.00426 (inactive). Besides, in test [8], the call was inactive.
As to `O=C(CCC(=O)CCN1CCCCC1)CCN1CCCCC1`, in test [1], the cell count was found to be 641. The inhibition was -2.1% (inactive) in test [1], 5.3% (inactive) in test [2], 15.1% (inactive) in test [4] and 12.4% (inactive) in [9]. In test [2], this compound returned a nuclei count of 170%. Besides, the z-score in test [3] (setting [10]) is -0.3; in [3] (setting [11]), 1.66; in test [3] (setting [12]) it was 0.253. For the same compound, in test [5], the fluorescence slope is -0.506 (inactive). Further, the NADPH fluorescence slope in test [6] was -0.000129 (inactive). In addition, the slope in test [7] was 0.00498 (inactive). Moreover, the compound was called inactive in [8].
Regarding `Cc1ccsc1C1NC(=O)c2c(sc3c2CCCC3)N1` (configuration not stated), the cell count in test [1] worked out at 584. Further, the inhibition was -31.7% (inactive) in test [1], -31.6% (inactive) in test [2], -18.6% (inactive) in [4] and 22.5% (inactive) in test [9]. This compound also returned a nuclei count in test [2] of 166%. Besides, the z-score is -1.62 in [3] (setting [10]), -0.46 in test [3] (setting [11]) and 1.02 in [3] (setting [12]). The fluorescence slope in [5] was -0.411 (inactive). The NADPH fluorescence slope in [6] is -3.5e-05 (inactive). The slope in [7] is 0.00518 (inactive). Also, in test [8], the outcome was inactive.
For the compound `COC(=O)c1ccc(C(=O)OC)c(NC(=O)c2cc3ccccc3o2)c1`, the cell count in test [1] was 641. Moreover, the inhibition in test [1] is -12.1% (inactive); in test [2] it was 15.1% (inactive); in [4], 6.51% (inactive); in [9], -2.3% (inactive). Further, in test [2], the nuclei count stood at 175%. Besides, the z-score in test [3] (setting [10]) is 2.88; in [3] (setting [11]) it was -0.375; in test [3] (setting [12]), -1.4. Besides, in test [5], the fluorescence slope is -0.377 (inactive). The NADPH fluorescence slope in test [6] was -5.2e-05 (inactive). In addition, the slope in test [7] is 0.00547 (inactive). In addition, in test [8], the compound was called inactive.
Consider `COc1ccc(C2=Nn3c(nnc3-c3cccnc3)SC2)cc1OC`, for which the cell count in [1] amounted to 614. Besides, the inhibition in test [1] is -5.8% (inactive); in [2], -109% (inactive); in test [4], -7.86% (inactive); in test [9] it was 2.3% (inactive). The same compound displayed a nuclei count in test [2] of 152%. For the same compound, the z-score was -0.53 in test [3] (setting [10]), 0.48 in test [3] (setting [11]) and 0.0126 in [3] (setting [12]). Also, the fluorescence slope in test [5] was -0.398 (inactive). Also, the NADPH fluorescence slope in [6] is -0.000172 (inactive). Moreover, the slope in [7] is 0.00709 (inactive). Besides, in [8], the call was inactive.
Turning to `N/C(CCN1CCOCC1)=N/O`, the cell count in test [1] amounted to 570. In addition, the inhibition in test [1] was -20.6% (inactive); in test [2] it was 11.7% (inactive); in test [4], 22.7% (inactive); in test [9], 17.7% (inactive). This compound displayed a nuclei count in test [2] of 147%. In addition, the z-score in test [3] (setting [10]) was 0.759; in test [3] (setting [11]) it was -0.712; in test [3] (setting [12]), 0.254. Further, the fluorescence slope in test [5] is -0.445 (inactive). For the same compound, the NADPH fluorescence slope in [6] is -1.6e-05 (inactive). Moreover, in test [7], the slope is 0.00517 (inactive). Besides, the result in test [8] was inactive.
Regarding `COc1cc(C(=O)OCCN2CCCCC2)ccc1O`, the cell count in test [1] was determined as 675. In addition, the inhibition was -2.2% (inactive) in test [1], 38.8% (inactive) in test [2], -3.98% (inactive) in test [4] and 17.1% (inactive) in test [9]. The compound also came in with a nuclei count in [2] of 199%. Further, the z-score in test [3] (setting [10]) was -0.395; in [3] (setting [11]) it was -0.645; in [3] (setting [12]), 0.828. Also, in test [5], the fluorescence slope is -0.493 (inactive). In [6], the NADPH fluorescence slope is -0.000169 (inactive). The slope in [7] is 0.00513 (inactive). The call in test [8] was inactive.
As for `Cc1nc2c(c(=O)n1CC1CCCO1)c1nc3ccccc3nc1n2Cc1ccc2c(c1)OCO2` (configuration not stated), in [1], the cell count amounted to 281. Further, the inhibition in [1] is -7.1% (inactive); in test [2] it was -128% (inactive); in test [4] it was -0.584% (inactive); in test [9], 9.64% (inactive). Also, the nuclei count in [2] came to 80.3%. Also, the z-score in test [3] (setting [10]) was 2.15; in test [3] (setting [11]), -0.362; in test [3] (setting [12]) it was -1.56. The fluorescence slope in [5] is -0.42 (inactive). Besides, in test [6], the NADPH fluorescence slope was -0.000106 (inactive). Further, the slope in [7] was 0.00645 (inactive). The call in test [8] was inactive.
As for `CCN1CCCC1Cn1cnc2c([nH]c3ccc(C)cc32)c1=O` (configuration not stated), in [1], the cell count is 319. Moreover, the inhibition was -6.8% (inactive) in test [1], 13.2% (inactive) in test [2], 9.42% (inactive) in [4] and 128% (active) in [9]. The compound further showed a nuclei count in test [2] of 160%. Besides, the z-score in [3] (setting [10]) was -0.0977; in test [3] (setting [11]), 0.977; in test [3] (setting [12]), 0.149. Moreover, the fluorescence slope in [5] was -0.357 (inactive). In addition, the NADPH fluorescence slope in test [6] was -0.000123 (inactive). In test [7], the slope was 0.00693 (inactive). In addition, the outcome in [8] was inactive.
Consider `CC(C)(C)c1ccc(C(=O)C=[N+]=[N-])cc1`, for which the cell count in test [1] amounted to 519. Moreover, the inhibition in test [1] was -4.7% (inactive); in [2] it was -112% (inactive); in test [4] it was 3.97% (inactive); in [9], 2.22% (inactive). The compound also registered a nuclei count in [2] of 60.8%. For the same compound, the z-score in test [3] (setting [10]) was -1.12; in [3] (setting [11]), -0.668; in test [3] (setting [12]) it was -0.2. Moreover, the fluorescence slope in test [5] was -0.524 (inactive). In addition, the NADPH fluorescence slope in [6] was -6.4e-05 (inactive). In addition, the slope in test [7] was 0.00701 (inactive). For the same compound, the call in [8] was inactive.
Regarding `CCSc1nnc(N(CCC#N)CCC#N)s1`, the cell count in test [1] is 364. Moreover, the inhibition was -4.7% (inactive) in test [1], -60.2% (inactive) in test [2], 5.57% (inactive) in [4] and -11.4% (inactive) in test [9]. The compound further showed a nuclei count in test [2] of 114%. Also, the z-score in test [3] (setting [10]) is -0.814; in test [3] (setting [11]), 0.606; in test [3] (setting [12]) it was -1.64. The fluorescence slope in [5] is -0.474 (inactive). Further, the NADPH fluorescence slope in test [6] was -5.4e-06 (inactive). For the same compound, in test [7], the slope was 0.00528 (inactive). Moreover, the compound was called inactive in test [8].
Regarding `CCN(CC)c1ccc2cc(C(=O)Nc3ccccn3)c(=O)oc2c1`, the cell count in test [1] was found to be 384. The inhibition in test [1] is -12% (inactive); in test [2], 0.4% (inactive); in [4], -2.07% (inactive); in [9], 20.3% (inactive). This compound yielded a nuclei count in test [2] of 80.2%. Besides, the figures for the z-score in [3] (setting [10]), in [3] (setting [11]) and in test [3] (setting [12]) were -0.204, 0.482 and 0.701, respectively. The fluorescence slope in test [5] is -0.433 (inactive). Further, in test [6], the NADPH fluorescence slope was -2.6e-05 (inactive). Further, in [7], the slope was 0 (inactive). In addition, the result in test [8] was inactive.
`COC(=O)c1n[nH]c2ccccc12`: in test [1], the cell count stood at 323. Further, the inhibition in test [1] was 0.5% (inactive); in test [2], -157% (inactive); in test [4], -0.624% (inactive); in [9], 17.4% (inactive). For the same compound, the nuclei count in [2] was 119%. Besides, the values for the z-score in test [3] (setting [10]), in test [3] (setting [11]) and in [3] (setting [12]) were -0.132, 0.244 and -1.14, respectively. Moreover, the fluorescence slope in test [5] is -0.287 (inactive). The NADPH fluorescence slope in [6] was -1.1e-05 (inactive). The slope in [7] is 0.00523 (inactive). In addition, the compound was classed as inactive in test [8].
